High-throughput results from PubChem.
Shown are actives, neighbours in structure and some others; about 2.1% of the full set was active somewhere.
bCat nuc transl: modulators of beta-catenin nuclear translocation, primary screen, imaging, HeLa cells, immunofluorescence, high-content | nuclear translocation activity, % at 5 µM | hit rate 0.3% among 190,000;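 active = nuclear translocation activity above 50% at 5 µM, with a well cell count of 50 or more; inconclusive = wells under 50 cells across six images, flagged as toxic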;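 also: per-cell ratio of nuclear to cytoplasmic median beta-catenin stain intensity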
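Technique: fluorescence imaging of beta-catenin antibody stain plus DAPI / Material: human HeLa cell line / Incubation: compound treatment 24 h, 37°C, 5% CO2 / Read-out basis: % activation of per-cell nuclear versus cytoplasmic median beta-catenin signal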
Hsp70 act: Hsp70 transcriptional activators, primary screen, cell-based, HeLa, Hsp70 promoter luciferase, luminescence, 10 µM; hit rate 0.04% among 200,000; activation, % at 10 µM; HeLa Hsp70 promoter luciferase reporter; scaled: vehicle 0, proteasome-inhibitor control 100%;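 active = activation above the mean across all tested compounds plus 3 SD, cutoff set per campaign, cut at about 5.5% in these data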
Autophagy HCS: autophagy modulators in MEF cells, primary screen, imaging, high-content, MEF GFP-LC3; MEF GFP-LC3 puncta imaging; test concentration mostly 10 µM; calls only at 10 µM (by protocol); hit rate 0.98% among 190,000;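 active = percentage of spot-positive cells more than 3 SD above its plate mean, without a fluorescence outlier flag or 80% toxicity; inconclusive = no clear call, values can overlap the other calls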
MT stabilize HCS: microtubule stabilizers in HeLa cells, primary screen, imaging, high-content imaging; HeLa tubulin immunostaining HCS, 24 h; share of cells brighter than vehicle mean+2SD; % tubulin-high responders, % at 10 µM; hit rate 0.83% among 200,000; AID 2205, 2009;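 active = plate Z-score above 3 for both tubulin-high and condensed-nucleus cell shares, with cell loss under 80%, at 10 µM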;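 also: anti alpha tubulin signal scored within the nucleus-defined area of each cell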
Dynein transport: inhibitors of GR-EGFP nuclear translocation, primary screen, dynein cargo transport inhibitor project, imaging, high-content, 3617.4 mouse cells; test concentration mostly 20 µM; stimulated with dexamethasone, 1 µM; stronger effect = lower value; hit rate 0.47% among 220,000; z-score, hits read low;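 active = plate z-score of nuclear minus cytoplasmic receptor signal below a set negative limit, without overly bright fluorescence or cell loss, cut at about -3.5 in these data, passing the limit was not always enough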;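 also: z-score of nuclear minus cytoplasmic ring GR-EGFP intensity difference per well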
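Buffer or medium – tet-free medium with charcoal-stripped serum · Signal – automated 10x imaging of fixed Hoechst-stained cells · Also added – dexamethasone agonist, 1.0 µM final, for 30 min · Incubation – induction 48 h, compound 1 h, agonist 30 min · Read-out – GR-EGFP nuclear translocation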
Hsp70 act dose: Hsp70 transcriptional activators, dose response, cell-based, HeLa, Hsp70 promoter luciferase, luminescence, triplicate; shares compounds with Hsp70 act; HeLa hsp70.1pr-luc reporter; calls only at 99 µM; hit rate 10% among 70; AID 1252, 2008;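 active = over 50% activation at some tested dose; inactive = under 50% activation at every tested dose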
Dynein inh conf: dynein cargo transport inhibitors, GR-EGFP translocation, confirmation, imaging, high-content imaging, GR-EGFP cells; shares compounds with Dynein transport; 3617.4 GR-EGFP nuclear translocation imaging, dexamethasone-induced; calls only at 20 µM; hit rate 69% among 1,000;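 active = inhibition of receptor movement into the nucleus at or above a set limit in both runs, with normal cell brightness and cell count; inconclusive = limit reached in only one run, brightness and count normal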;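 also: dexamethasone at 1 µM final in well for 30 min; nuclear minus cytoplasmic GR-EGFP mean intensity difference in channel 2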
Hits are given with their value; i = inactive; ? = inconclusive; nt = not tested or not shown; + = active, no number.

SMILES	bCat nuc transl	Hsp70 act	Autophagy HCS	MT stabilize HCS	Dynein transport	Dynein inh conf	others
COc1ccc(NC(=O)/C(Cl)=C(/Cl)S(=O)Cc2ccccc2)cn1 (stereo not drawn)	i	22	i	i	-5.4	+	Hsp70 act dose=i
COC(=O)Oc1ccc(/C=N/NC(=O)CSCc2ccccc2Br)cc1OC	i	i	i	i	i	nt
Cc1nnc(N(C)C(=O)c2ccncc2)s1	i	i	i	i	i	nt
CCC(CC)c1nnc(NC(=O)Cc2ccccc2[N+](=O)[O-])s1	i	i	i	i	i	nt
COc1ccc(Br)cc1/C(C)=N/NC1=NCCN1	i	i	i	i	i	nt
COc1ccc2c(c1)nc(NCCCO)n2Cc1ccccc1	i	nt	nt	nt	i	nt
CC1=CC2=NC(=O)/C(=C/c3cccs3)C(=N)N2O1	i	nt	nt	nt	i	nt
C=CS(=O)(=O)c1ccc(Oc2ccc(S(=O)(=O)C=C)cc2)cc1	i	48	i	i	-4	+	Hsp70 act dose=i
CN1CCN(C2=C(Cl)C(=O)N(c3ccc(Cl)c(Cl)c3)C2=O)CC1	i	i	i	i	-4.6	?
CS(=O)(=O)N1N=C(c2ccco2)CC1c1ccccc1 (stereo not drawn)	i	i	i	i	i	nt
Cc1ccccc1CS(=O)(=O)c1nnc([C@H](CC(C)C)NC(=O)OC(C)(C)C)o1	i	i	i	i	-3.7	+
CCCC(=O)OCCNc1cc(SCCC(=O)OC)c2nonc2c1[N+](=O)[O-]	i	i	i	i	-4.5	+
Cc1cccc(NC2=Nc3ccccc3N3C2=Nc2c(c(C)nn2-c2ccccc2)C3c2ccc(O)c(O)c2)c1 (stereo not drawn)	i	i	i	i	i	nt
Cc1ccc(NC(=O)c2cc(N3C(=O)C=CC3=O)ccc2N2CCOCC2)cc1	i	i	i	i	-4.9	+
NS(=O)(=O)c1ccc(Oc2ccc(S(N)(=O)=O)cc2)cc1	i	i	i	i	i	nt
COc1ccc(-c2cc(C(F)(F)F)nc(S(C)(=O)=O)n2)cc1	nt	i	i	i	-5.32	i
COC(=O)C(=Cc1ccccc1[N+](=O)[O-])C(=O)OC	i	nt	nt	nt	-5.4	+
Cn1ccnc1Sc1cc(NCCCO)c([N+](=O)[O-])c2nonc12	i	i	i	i	-4.9	+
Fc1ccc(C2C3=C(Nc4ncnn42)c2ccccc2OC3c2ccncc2)cc1 (stereo not drawn)	nt	i	i	i	i	nt
CCOC(=O)c1c(-c2ccc(C)cc2)csc1NC(=O)/C(C#N)=C/c1ccc(O)c(OC)c1	i	i	+	i	i	i
O=C(N/C(=C\c1ccc(Cl)cc1)C(=O)N1CCOCC1)c1ccc([N+](=O)[O-])cc1	i	i	i	i	i	nt
O=C(NCc1ccc2c(c1)OCO2)C1CCCN1S(=O)(=O)c1ccc(Cl)cc1 (stereo not drawn)	i	i	i	i	i	nt
Cc1ccc2[nH]c(=O)c(CN(CCCO)S(=O)(=O)c3c(C)ccc4nsnc34)cc2c1	i	i	i	i	-5.9	i
Cc1cc(C)nc(Sc2ncnc(N)c2[N+](=O)[O-])n1	i	i	i	i	-5.38	?
CCN1C/C(=C/c2cccc([N+](=O)[O-])c2)C(=O)/C(=C/c2cccc([N+](=O)[O-])c2)C1	i	i	i	41.7	-3.98	+
SMILES	bCat nuc transl	Hsp70 act	Autophagy HCS	MT stabilize HCS	Dynein transport	Dynein inh conf	others
C/C(=N\OCC(=O)NC(C)C)c1cccs1	i	i	i	i	i	nt
O=c1cc(N=Nc2ccc(Cl)cc2)[nH]c(=O)[nH]1	i	nt	nt	nt	-4.52	+
O=S(=O)(CCSc1ccccn1)c1nc2ccccc2s1	nt	i	+	i	-4.02	+
Cn1cnc([N+](=O)[O-])c1S(=O)(=O)c1ccc(Cl)cc1	nt	i	i	i	-4.22	+
CCn1c(=O)c2c(nc3n2CCN3c2ccccc2)n(C)c1=O	i	i	i	i	i	nt
COc1cccc(F)c1C(C[N+](=O)[O-])c1c(N)n(C)c(=O)n(C)c1=O (stereo not drawn)	i	nt	nt	nt	-3.6	+
Cc1ccc2nc(SCC(=O)Nc3ccc(C(N)=O)cc3)[nH]c2c1	i	i	i	i	-6.66	i
COCCCn1c(=S)[nH]c(C)c(C)c1=O	i	nt	nt	nt	i	nt
S=C(c1ccc(N2CCCC2)c(Br)c1)N1CCCCC1	i	i	i	i	i	nt
CCOC(=O)c1ccc(NC(=S)N(CCCN2CCCC2)Cc2ccco2)cc1	i	i	i	i	i	nt
CCN(CC)c1ccc(/C=C2\CCC(/C=N/NC(=O)c3ccc(=O)n(C)c3)=C2N2CCOCC2)cc1	i	i	+	i	i	+
COc1cc(NC(=S)NCCc2ccc(S(N)(=O)=O)cc2)c(OC)cc1Cl	i	i	i	i	i	nt
N#Cc1ccccc1Cn1cc(/C=C/[N+](=O)[O-])c2ccccc21	i	i	i	i	-4.7	+
CCN(CC)c1ccc(/C=C/c2cc(-c3ccccc3)c3ccccc3n2)cc1	nt	nt	nt	nt	i	i
CC(/C=N/n1c(COc2ccccc2)n[nH]c1=S)=C\c1ccco1	i	nt	nt	nt	-4	i
CCCc1cc(NC(=O)CCl)n(-c2ccccc2)n1	i	i	i	i	-4	+
O=C(CC1Sc2ncnn2C1=O)Nc1ccc(Br)cc1 (stereo not drawn)	i	i	i	i	-3.6	i
CC(C)(C)OC(=O)N[C@@H](Cc1ccccc1)c1nnc(S(=O)(=O)Cc2cccc(F)c2)o1	i	i	i	i	i	nt
CCOC(=O)c1c(C)nc2c(c1-c1cc(OC)ccc1OC)C(=O)CC(C)(C)C2	i	nt	nt	nt	i	nt
CC(=O)Nc1cccc(C(=O)/C=C/c2ccc(C)cc2)c1	i	i	i	i	i	nt
COc1ccc(OC)c(-n2c(=S)[nH]c3cc(C(=O)N4CCN(c5ccccc5)CC4)ccc3c2=O)c1	i	i	i	i	i	nt
Clc1nc(CN2CCCCC2)nc2sc3c(c12)CCCC3	i	i	i	i	-3.68	i
CC(C)(C)c1cc(CN(CCO)CCO)cc(C(C)(C)C)c1O	nt	i	i	i	-5.84	+
COc1cc(C2CC(=O)Nc3n[nH]c(-c4ccccc4)c32)cc(OC)c1OC (stereo not drawn)	i	nt	nt	nt	i	nt
CC(NCC(O)COCCC12CC3CC(CC(C3)C1)C2)c1ccccc1 (stereo not drawn)	i	i	i	i	-5.18	i
